Reference: ChEMBL document CHEMBL3352789, “Chemical and computational methods for the characterization of covalent reactive groups for the prospective design of irreversible inhibitors” (J Med Chem, 2014)

Key:
[1] = Reactivity of covalent reactive group using GSH reaction assessed as pseudo-first-order reaction at 37 degC by mass spectrometry
How it was run: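 Automated liquid handler at 37 °C under N2 with degassed solutions. The mix holds 1 mM electrophile, 10 mM GSH and 0.10 mM indoprofen internal standard in 100 mM potassium phosphate pH 7.4:ACN 90:10. Sampling was hourly for 7 h, each sample diluted 10-fold in water. Pseudo-first-order k gives t1/2. Controls had no GSH.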

[2] = Reactivity of covalent reactive group using GSH reaction assessed as pseudo-first-order reaction at 60 degC by mass spectrometry
[3] = Reactivity of covalent reactive group using GSH reaction assessed as pseudo-first-order reaction at 37 degC by nuclear magnetic resonance spectroscopy
How it was run: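 Electrophile standard at 2 mM and GSH solution at 20 mM, both in 100 mM phosphate pH 7.4 with 10% D2O, combined in an NMR tube. 1D 1H spectra with presaturation were acquired hourly for about 19 h. Pseudo-first-order k came from the natural log of the electrophile resonance area versus time, converted to t1/2.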

[4] = GSH reactivity assessed as reaction half life through transition state modeling at pH 7.4; assay type: physicochemical; settings: glutathione (GSH) reaction mixture

Structure (SMILES)	K [1] [×10⁻³ /min]	K [2] [×10⁻³ /min]	K [3] [×10⁻³ /min]	half-life [4] [h]
CN1CC=CC1=O	0.4	–	–	–
CNC(=O)C1=CCC1	–	0.6	–	–
C/C=C(\C)S(=O)(=O)NC	–	< 0.2	–	–
C=CC(=O)NC	–	–	0.7	17
N#CN1CCCC1 [CYANO-PYRROLIDINE]	–	–	5.3	2.2
C=C(C)S(=O)(=O)NC	< 0.2	0.4	–	–
CC1CCCN1C#N (stereo unspecified)	–	–	0.6	–
CNC(=O)CBr	> 140	–	–	< 0.08
C=CC(=O)NCc1cccc(OC)c1	0.4	–	–	–
C=CC(=O)N1CCCCC1	0.4	–	–	–
CNC(=O)C1=CCCC1	–	< 0.2	–	–
CNC(=O)C(C)Cl (stereo unspecified)	–	0.6	–	–
CN1CC=CS1(=O)=O	0.4	–	–	–
CNC(=O)/C=C/CN1CCOCC1	–	–	–	28
CN1CCC=CS1(=O)=O	0.2	–	–	–
N#CN1CCCCC1	–	–	0.8	–
CNC(=O)CCl	3.6	–	–	3.2
C=C(C)C(=O)Nc1ccccc1	–	0.2	–	–
N#Cc1ccccn1	–	–	0.5	25
CC#CC(=O)NC	–	–	0.3	–
